Bioassay records from PubChem BioAssay.
Most compounds without a hit are left out; they make up all but 4.7% or so of the library.
RGS4 block – human RGS4 inhibition; HEK293 M3R/RGS4 inducible, Fluo-4 calcium flux; hits give high values; triggered by carbachol at its EC20; B-score at 10 µM; 310,000 compounds, 0.45% hits;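 active = B-score, a plate-corrected calcium signal, over three deviations above library mean, with baseline fluorescence within five deviations of library mean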;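 note: RGS4 expression induced by doxycycline in cells with stable M3 receptor; B-score is computed from the integrated fluorescence ratio over baseline after carbachol; higher B-score means a larger calcium signal and so more RGS4 inhibition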
Target sequence (P49798 whole entry, looked up): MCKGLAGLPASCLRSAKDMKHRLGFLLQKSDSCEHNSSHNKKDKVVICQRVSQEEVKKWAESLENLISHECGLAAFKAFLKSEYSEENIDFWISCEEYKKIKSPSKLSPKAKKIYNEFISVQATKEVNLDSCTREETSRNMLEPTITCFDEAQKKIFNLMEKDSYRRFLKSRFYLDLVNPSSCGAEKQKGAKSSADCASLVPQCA
MrgX1 antagonist – antagonists of human MrgX1 receptor; Q96LB2; 310,000 compounds, 1.3% hits; B-score at 10 µM; AID 588676; MRGX1-HEK293 calcium flux, Fluo-4, BAM8-22 antagonism; hits give low values;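 active = calcium-response B-score plate-corrected more than 3 library SD below zero, starting fluorescence within 5 deviations, no agonist response on first addition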;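 note: peak minus trough fluorescence over baseline after final BAM8-22 challenge near maximal dose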
Target sequence (Q96LB2 whole entry, looked up): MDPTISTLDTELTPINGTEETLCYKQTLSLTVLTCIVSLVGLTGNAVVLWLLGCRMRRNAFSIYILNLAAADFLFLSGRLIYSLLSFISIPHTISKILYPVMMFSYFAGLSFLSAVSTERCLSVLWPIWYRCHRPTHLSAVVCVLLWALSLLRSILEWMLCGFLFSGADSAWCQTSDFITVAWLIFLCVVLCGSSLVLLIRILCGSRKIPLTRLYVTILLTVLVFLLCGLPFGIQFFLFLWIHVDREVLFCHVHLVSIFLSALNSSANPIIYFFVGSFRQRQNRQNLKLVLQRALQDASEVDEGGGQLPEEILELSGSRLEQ
MrgX1 allo act – allosterically activates human MrgX1 receptor signaling; Q96LB2; B-score at 10 µM; MrgX1-HEK293, Fluo-4 calcium flux, FDSS; hits give high values; AID 588675; 310,000 compounds, 0.63% hits;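 active = plate-corrected calcium response at least 3 library SD above typical, normal starting fluorescence, not activating the receptor alone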;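 note: compound read alongside a low EC10 to EC30 dose of BAM8-22 agonist; peak minus trough fluorescence over baseline measured at the second addition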
KCC2 mod – modulators of human KCC2 chloride dependent transport | AID 1456 | B-score of Tl+ flux slope (higher = more flux/activation; lower = inhibition) at 10 µM | KCC2 cells, thallium flux FluoZin-2 fluorescence | 190,000 compounds, 2.2% hits | Q9H2X9;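 active = thallium flux slope and its plate-corrected score both differing from the plate sample mean at a set confidence after two filtering rounds, in either direction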;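 note: slope of fluorescence scaled to starting intensity during 10 to 20 s after thallium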
RGS4 pot – potentiators or activators of RGS4; HEK293 M3R/inducible RGS4, carbachol calcium flux Fluo4; hits give low values; B-score at 10 µM; AID 463111; 310,000 compounds, 0.92% hits;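 active = B-score of the integrated calcium signal more than 4 SD below the library mean, with starting fluorescence not abnormally high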;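 note: negative B-score means reduced calcium response which marks RGS4 activation or potentiation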
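test system = HEK293 cells with stable M3R and inducible RGS4 | schedule = recording 10 s baseline at 1 Hz, 100 s post-agonist | technique = Fluo4-AM (2 µM) calcium-flux fluorescence, kinetic read | measure = Agonist-evoked peak-minus-minimum fluorescence over baseline, integrated ratio, B score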
MrgX1 ag – activates human MrgX1 receptor signaling | Q96LB2 | MrgX1-HEK293 cells, Fluo-4 calcium fluorescence, agonist mode; hits give high values | B-score at 10 µM | 310,000 compounds, 0.44% hits | AID 588627;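 active = calcium response B-score plate-corrected fluorescence ratio at least 3 library SD, with starting fluorescence B-score inside 5 SD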
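Assay system: MrgX1-expressing HEK293 cells / Amount: fifteen thousand cells per well / Doses: test compound in the initial addition of three / Timing: cells plated overnight, dye loaded 0.5 h 37 °C, 0.5 h room temperature / Technique: kinetic calcium dye fluorescence, Fluo-4 NW / Control set: positive and negative controls per plate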
KCC2 secondary – confirmation of human KCC2 transport modulators; shares compounds with KCC2 mod; HEK293-KCC2, thallium flux, FluoZin2 fluorescence; hits give high values; normalised thallium flux (F/F0 slope) at 10 µM; 3,700 compounds, 15% hits; AID 1713;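 active = thallium flux slope above the same plate's solvent-only control mean plus 3 SD; inconclusive = the two replicate wells disagree; inactive = no significant difference from solvent-only control wells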
KCC2 bumet counter – thallium flux despite bumetanide block in KCC2 cells, secondary assay 3 | shares compounds with KCC2 mod | HEK293-KCC2 + bumetanide/ouabain, thallium flux FluoZin2; hits give high values | normalized thallium flux at 10 µM | 3,700 compounds, 49% hits | AID 1714;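 active = thallium entry rate above the same plate's blocked-transporter control wells by more than 3 SD; inconclusive = the two repeat wells disagree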;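 note: raw slope of fluorescence over initial fluorescence between 10 and 20 s after thallium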
KCC2 sec2 – KCC2 (human) modulation, second secondary assay; 3,700 compounds, 23% hits; HEK293-KCC2, thallium flux FluoZin2 fluorescence; actives lie on both sides; F/F0 rise rate, 10–20 s post-thallium; AID 1715; normalized thallium flux at 10 µM; shares compounds with KCC2 mod;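 active = thallium flux slope more than 3 SD above or below the plate's solvent-only control mean, mostly below; inconclusive = the two repeat wells disagreed; inactive = no significant shift from solvent-only controls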;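 note: raw slope with 0.1% DMSO as baseline and bumetanide as block control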
HEK counter1 – parental HEK flux effect, counter-screen; 3,700 compounds, 46% hits; thallium flux rate (normalised fluorescence) at 10 µM; HEK293 parental cells, thallium flux FluoZin2, ouabain; baseline-ratio fluorescence slope, 10–20 s after thallium; AID 1716; shares compounds with KCC2 mod;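 active = thallium flux rate significantly above the same plate's solvent-only control wells, beyond their mean plus 3 SD; inconclusive = the two replicate wells gave conflicting results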
KCC2 retest ouab – modulates human KCC2 on retest with ouabain; shares compounds with KCC2 mod; HEK293-KCC2, thallium flux FluoZin2 fluorescence; bidirectional: low = inhibitor, high = activator; raw Tl+ flux slope (below DMSO = inhibition, above = activation) at 10 µM; 3,700 compounds, 48% hits; AID 1717;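 active = thallium flux slope beyond 3 SD from same-plate DMSO control mean in most replicates, usually higher, sometimes lower; inconclusive = repeat tests gave conflicting results; inactive = no significant difference from controls in most replicates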;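 note: slope of initial-normalized fluorescence between seconds 10 and 20 after thallium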
HEK293 Tl flux2 – acts in parental HEK cells, second KCC2 counter-screen; shares compounds with KCC2 mod; HEK293 parental, thallium flux FluoZin-2 fluorescence slope; thallium flux slope at 10 µM; 3,700 compounds, 33% hits;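 active = thallium flux slope above the same plate's solvent-control mean plus 3 SD in both duplicate wells; inconclusive = duplicate wells that disagreed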;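 note: run without ouabain in cells lacking the KCC2 cotransporter; slope of fluorescence scaled to its starting value between 10 and 20 s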
RGS4 activ val – confirmation of RGS4 activators; shares compounds with RGS4 pot; HEK293 M3R/RGS4 inducible, carbachol calcium flux Fluo4; inhibition, % at 10 µM; 1,100 compounds, 89% hits;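 active = inhibition above 3 SD of the buffer control wells, cut at about 41% in these data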;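 note: signal is the integrated peak-minus-minimum Fluo4 fluorescence over baseline ratio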
RGS4 act ctr – counter-screen for RGS4 activators: effect in non-induced cells | AID 602283 | 1,100 compounds, 82% hits | inhibition, % at 10 µM | HEK293 M3R non-induced RGS4, Fluo4 calcium flux; after carbachol challenge at its EC90 | shares compounds with RGS4 pot;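 active = inhibition exceeding 3 SD of buffer-only control wells, cut at about 26% in these data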;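 note: percent drop in integrated peak-minus-baseline over baseline Fluo4 ratio after carbachol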
MrgX1 ant reconf – human MrgX1 receptor antagonism, re-confirmation screen; shares compounds with MrgX1 antagonist; MrgX1-HEK293, BAM8-22 calcium flux, Fluo-4; hits give low values; remaining BAM8-22 calcium response % of control (hits give low values), % at 10 µM; 2,300 compounds, 19% hits; AID 602420;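 active = remaining agonist calcium response no higher than 100% minus 3 SD of agonist-only control wells, with starting fluorescence near control levels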;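 note: agonist BAM8-22 given at a near maximal EC90 to ECmax level; peak minus minimum fluorescence divided by baseline after agonist addition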
HEK293 Ca flux – MrgX1 antagonist counter-screen hit in parental HEK293 cells; 4,000 compounds, 2% hits; fluorescence ratio F(max-min)/F0 at 10 µM; Fluo-4 calcium fluorescence, FDSS; shares compounds with MrgX1 antagonist;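 active = duplicate-averaged calcium fluorescence ratio at least three times the standard deviation of buffer wells, a nonspecific response in parental cells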
HEK293 Ca counter – MrgX1 allosteric activator counter-screen hit in parental HEK293 cells; parental HEK293 calcium flux, Fluo-4 fluorescence ratio; hits give high values; AID 624114; shares compounds with MrgX1 antagonist; fluorescence ratio F(max-min)/F0 at 10 µM; 4,000 compounds, 0.4% hits;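 active = calcium fluorescence ratio, averaged over duplicates, at least 3 SD of the buffer-well ratio, meaning a nonspecific response in receptor-free cells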;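 note: untransfected parental HEK293 lacking MrgX1 used as counterscreen for MrgX1 allosteric activators; fluorescence change taken during the second addition on a kinetic imager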
HEK293 Ca cntr2 – MrgX1 activator counter-screen hit in parental HEK293 cells. Fluo-4 calcium fluorescence (FDSS); hits give high values. fluorescence ratio F(max-min)/F0 at 10 µM. shares compounds with MrgX1 antagonist. AID 624115. 4,000 compounds, 8.7% hits;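 active = calcium fluorescence ratio at least three times the spread of buffer wells, meaning a non-specific response in parental cells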
* = called active by the depositor; i = inactive; ? = inconclusive; / = no result given.

SMILES	RGS4 block	MrgX1 antagonist	MrgX1 allo act	KCC2 mod	RGS4 pot	MrgX1 ag	RGS4 activ val	RGS4 act ctr	others
O=C(c1cccs1)C1CN2CCC1CC2 (stereo unspecified)	i	i	i	0.36	-9.3*	i	60*	0
Cc1ccc(C(C)C)c(OCC#CCN2CCCC2)c1	i	i	i	0.8	-9.1*	i	91*	41*
Cc1ccccc1N1C(=O)NC(=O)/C(=C\c2ccc3c(c2)CCCN3Cc2ccccc2)C1=O	i	i	i	-0.52	i	32*	/	/
CCOC(=O)C(O)(c1ccc(NC(=S)NC(=O)c2ccc(Cl)cc2Cl)c(C)c1)C(F)(F)F (stereo unspecified)	i	-4.7*	i	5.5*	i	i	/	/	KCC2 secondary=0.0063;KCC2 bumet counter=0.029*;KCC2 sec2=0.036;HEK counter1=0.014*;KCC2 retest ouab=0.029*;HEK293 Tl flux2=0.016*;MrgX1 ant reconf=i;HEK293 Ca flux=i;HEK293 Ca counter=i;HEK293 Ca cntr2=i
OC(c1ccccc1)(c1ccc(Cl)cc1)C1CN2CCC1CC2 (stereo unspecified)	i	i	i	0.1	-9.1*	i	78*	57*
COc1ccc(CC(C)NCCC(c2ccccc2)c2ccccc2)cc1 (stereo unspecified)	i	i	i	/	-7.4*	i	/	/
O=c1[nH]c(=S)[nH]c(O)c1N=Nc1ccc(SC(F)F)cc1	i	i	i	42*	i	i	/	/	KCC2 secondary=0.008;KCC2 bumet counter=0.072*;KCC2 sec2=?;HEK counter1=0.041*;KCC2 retest ouab=0.087*;HEK293 Tl flux2=0.012*
OC(CC#CCN1CCCCCC1)(c1ccccc1)C1CCCC1 (stereo unspecified)	i	i	i	/	-7.7*	i	93*	95*
COc1ccc(/C=C2/C(=O)NC(=O)N(c3ccccc3)C2=O)cc1CN1C(=O)c2ccccc2C1=O	i	i	i	0.69	i	i	/	/
Cc1cc(OCC(=O)N2CCC(C(=O)O)CC2)c2c3c(c(=O)oc2c1)CCC3	i	i	i	/	i	i	/	/
O=C(c1ccc2c(c1)OCO2)C1CCCN(Cc2c(F)cccc2Cl)C1 (stereo unspecified)	i	i	i	/	-8.6*	i	92*	81*
CCN1CCN(Cc2cccnc2)CC1	i	i	i	/	i	i	/	/
CC1(C(O)(C#CCN2CCCCC2)c2ccccc2)CCCC1 (stereo unspecified)	i	i	i	-0.66	-7.6*	i	93*	89*
c1ccc(C(OCCN2CCNCC2)c2ccccc2)cc1	i	i	i	0.22	-9.5*	i	92*	74*
Cc1cccc(CN2CCCC(C(=O)c3ccc4c(c3)OCO4)C2)n1 (stereo unspecified)	i	i	i	-0.33	i	i	/	/
C=CCc1ccc(OC)cc1	/	i	i	/	/	i	/	/
CN(C)C1(CNC(=O)c2cc(S(=O)(=O)N3CCOCC3)c(Cl)cc2Cl)CCCCC1	i	i	i	/	i	i	/	/
Cc1cc(C(=O)O)c(C)n1C1CC1	i	i	i	-0.09	i	i	/	/
COc1cccc(CNC2CN3CCC2CC3)c1OC (stereo unspecified)	i	i	i	1.3	-7.7*	i	56*	26*
COc1cc(N2C(=O)CC(=O)NC2=O)cc(OC)c1OC	i	-5.1*	i	/	i	i	/	/	MrgX1 ant reconf=82%*;HEK293 Ca flux=i;HEK293 Ca counter=i;HEK293 Ca cntr2=i
COc1ccc(N2C(=O)/C(=C/c3ccc(N(C)C)o3)C(=O)NC2=S)cc1	i	i	i	/	i	i	/	/
COc1ccc(C(CNC(=O)CCc2ccsc2)N(C)C)cc1 (stereo unspecified)	i	i	i	/	i	i	/	/
